B1: DH528-719: MBP-fused truncated Nox5 dehydrogenase domain residues 528–719 (∼62 kDa) (protein)
chain: PTRRIFASEHAVLIGAGIGITPFASILQSIMYRHQKRKHTCPSCQHSWIEGVQDNMKLHKVDFIWINRDQRSFEWFVSLLTKLEMDQAEEAQYGRFLELHMYMTSALGKNDMKAIGLQMALDLLANKEKKDSITGLQTRTQPGRPDWSKVFQKVAAEKKGKVQVFFCGSPALAKVLKGHCEKFGFRFFQENF
modifications: left off: MBP, N-terminal, kept
B2: DH584-719: MBP-fused truncated Nox5 dehydrogenase domain residues 584–719 (56 kDa) (protein)
chain: KLHKVDFIWINRDQRSFEWFVSLLTKLEMDQAEEAQYGRFLELHMYMTSALGKNDMKAIGLQMALDLLANKEKKDSITGLQTRTQPGRPDWSKVFQKVAAEKKGKVQVFFCGSPALAKVLKGHCEKFGFRFFQENF
modifications: left off: MBP, N-terminal, kept
B3: DH605-719: MBP-fused truncated Nox5 dehydrogenase domain residues 605–719, contains REFBD and CMBD sequences (protein)
chain: SLLTKLEMDQAEEAQYGRFLELHMYMTSALGKNDMKAIGLQMALDLLANKEKKDSITGLQTRTQPGRPDWSKVFQKVAAEKKGKVQVFFCGSPALAKVLKGHCEKFGFRFFQENF
modifications: left off: MBP, N-terminal, kept

What was measured:
[1] = Solubility of DH proteins in bacterial expression; assay type: physicochemical; settings: E. coli expression
[2] = test system: CaM; test: CaM interaction by size-exclusion chromatography; assay type: binding
Method in brief: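 HPLC size-exclusion used a Shodex KW802.5 column at 1.0 mL/min with 280 nm detection. Buffer was Tris, pH 7.5, with 0.2 M NaCl (range 0.2–0.5 M) plus 2 mM Ca²⁺ or 1 mM EDTA. Samples were filtered through 0.45 μm. MBP-DH constructs, alone or mixed with CaM or Dansyl-CaM, were compared with BSA. Collected fractions were assayed for Dansyl fluorescence.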

[3] = test system: CaM; test: CaM binding to DHs by isothermal titration calorimetry; settings: for Heat enthalpy change relative to DH665-719: fold of DH665-719 enthalpy
[4] = Dynamic light scattering; assay type: physicochemical
Method in brief: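 DLS was run on a DynaPro NanoStar. Samples at 1 mg/mL in 50 mM Tris, pH 7.5, were filtered through 0.45 then 0.1 μm and equilibrated 2 min at 25 °C. Acquisition was 5 s, with minimum peak intensity 1% and correlation cut-offs of 0.5 and 100,000 μs. Ten autocorrelation functions were averaged and fitted to decaying exponentials for the diffusion coefficient. Rh was calculated assuming spheres.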

[5] = Size-exclusion chromatography, oligomeric states; assay type: physicochemical
Method in brief: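 HPLC gel filtration of amylose-purified MBP-fused NOX5 dehydrogenase domain, run against CaM and BSA references. Column equilibrated in Tris pH 7.5 (50 mM per figure legends, 20 mM per methods) with 0.2 M NaCl (0.2–0.5 M range), plus 2 mM Ca²⁺ or 1 mM EDTA. Runs at 1.0 mL/min with 280 nm detection. 2 M urea added to partially dissociate oligomers. Species assigned by elution time.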

[6] = 1 mg/mL, 50 mM Tris, pH 7.5, 25 °C

Molecule | Solubility [1] | Share of D-CaM in DH fractions ([2]; equal amounts of D-CaM and DH528-719, Ca^2+) | Stoichiometry, ITC CaM/DH ([3]; CaM (titrant) into DH (near 2 μM), 50 mM Tris, pH 7.5, 2 mM Ca^2+, 25 °C, MBP-fused DH) | Heat enthalpy change relative to DH665-719 [3] | Decay of autocorrelation function [4, 6] | Hydrodynamic radius (Rh) [4, 6] | Poly-distribution (%pd) [4, 6] | Estimated average molecular weight (DLS) ([4]; Raleigh sphere assumption, qualitative) | Effect of CaM on DH oligomer ([2]; CaM binding, Ca^2+) | SEC elution time, major peak ([5]; 50 mM Tris, pH 7.5, 0.2 M NaCl) | SEC elution time, very minor peak (monomer) ([5]; 50 mM Tris, pH 7.5, 0.2 M NaCl) | SEC elution time, monomer, 2 M urea ([5]; 2 M urea, 50 mM Tris, pH 7.5, 0.2 M NaCl, Species 1) | SEC elution time, dimer, 2 M urea ([5]; 2 M urea, 50 mM Tris, pH 7.5, 0.2 M NaCl, Species 2) | SEC elution time, trimer, 2 M urea ([5]; 2 M urea, 50 mM Tris, pH 7.5, 0.2 M NaCl, Species 3 (∼168 kDa)) | SEC elution time, tetramer, 2 M urea ([5]; 2 M urea, 50 mM Tris, pH 7.5, 0.2 M NaCl, Species 4 (∼224 kDa)) | Dominant oligomer, high ionic strength ([5]; >0.25 M NaCl) | Effect of DTT and Ca^2+ on HPLC profile ([5]; reducing agent DTT and Ca^2+ ions) | Stoichiometry nCaM/DH, ITC at high DH concentration ([3]; CaM into 20–50 μM DH, Ca^2+, low value attributed to DH degradation)
B1 | most soluble | approximately half | 1.18 ± 0.05 | approximately double | – | – | – | – | – | – | – | – | – | – | – | – | – | –
B2 | – | – | – | approximately double | > 100 μs | 8.3 nm | 42.5% | ~450 kDa | the dimer disappeared | 6.7 min | ~9.5 min | 9.52 min | 8.02 min | 7.25 min | 6.71 min | favors trimer formation | did not affect its HPLC profile | –
B3 | – | – | – | approximately double | – | – | – | – | – | – | – | – | – | – | – | – | – | lower than 1

From PMC8777244 (Biochemistry and Biophysics Reports, 2022)
